The values that follow come from ChEMBL document CHEMBL3102808, “Synthesis, in vitro antimalarial activity and cytotoxicity of novel 4-aminoquinolinyl-chalcone amides” (Bioorg Med Chem, 2014).

The IC50 is the concentration needed to halve the response being measured. Lower therefore signals greater potency in that assay.

The nature of series [1]: Selectivity index, ratio of IC50 for human WI38 cells to IC50 for Plasmodium falciparum 3D7. Format: toxicity, cell-based, WI-38. The conditions noted are these: read-out: Ratio IC50. The procedure, abridged:
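Selectivity index calculated as IC50 on WI-38 fibroblasts (48 h SRB) divided by IC50 on P. falciparum 3D7 (pLDH assay).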

Series [2] concerns Plasmodium falciparum. Description: Antimalarial activity against Plasmodium falciparum 3D7 after 48 hrs by LDH colorimetric assay. The class given is functional, organism-based. The following applies: 3D7, 48 h. The procedure, abridged:
(§1)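 Parasite survival after drug exposure read by pLDH colorimetric enzyme assay; APAD co-factor, formazan absorbance at 620 nm. Samples prepared in parasite culture medium in 96-well plates. Survival per well relative to drug-free control wells. IC50 from fitted sigmoidal dose-response curves.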

Series [3] concerns Plasmodium falciparum. Description: Resistance index, ratio of IC50 for Plasmodium falciparum W2 to IC50 for Plasmodium falciparum 3D7. Format: functional. The procedure, abridged:
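P. falciparum 3D7 and W2 cultures were exposed to test samples prepared in parasite culture medium. Survival was read by a pLDH colorimetric assay using APAD as cofactor, with formazan absorbance at 620 nm and percentage survival set against drug-free wells. IC50 for each strain came from fitted sigmoidal dose-response curves, and the ratio is IC50 W2 / IC50 3D7.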

Series [4] can be described thus: Cytotoxicity against human WI38 cells after 48 hrs by SRB assay. The class given is cell-based. The conditions noted are these: WI-38, 48 h. The procedure, abridged: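 WI-38 normal human fetal lung fibroblasts, passages 21–50, seeded at 10 000 cells/well and incubated 24 h. Compounds dissolved in DMSO, diluted in medium to five concentrations, then exposed 48 h. Untreated cells as control, medium-only blank, parthenolide as standard. Cells TCA-fixed and stained with sulforhodamine B (NCI protocol). IC50 by non-linear regression.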

In series [5] the test system is Plasmodium falciparum. Description: Antimalarial activity against Plasmodium falciparum W2 after 48 hrs by LDH colorimetric assay. The class given is functional, organism-based. The following applies: W2, 48 h. The procedure, abridged: as §1
Series [6] has as its system Plasmodium falciparum. The series is described as follows: Ratio of chloroquine IC50 to compound IC50 for Plasmodium falciparum W2 after 48 hrs by LDH colorimetric assay. The class given is functional.

For `Cc1ccc(C(=O)/C=C/c2ccc(C(=O)NCCOCCOCCNc3ccnc4cc(Cl)ccc34)cc2)o1`, the selectivity ratio in series [1] worked out at 40. Further, the IC50 was found to be 0.26 µM with Plasmodium falciparum [2], 10.2 µM in series [4] and 0.27 µM in the series on Plasmodium falciparum [5]. In the series on Plasmodium falciparum [3], the “Ratio IC50” value is given as 1.1.
`Cc1ccc(C(=O)/C=C/c2ccc(C(=O)NCCCCCCNc3ccnc4cc(Cl)ccc34)cc2)o1`: the “Ratio IC50” value is 2 in the series on Plasmodium falciparum [6] and 1.5 in the series with Plasmodium falciparum [3]. The selectivity ratio in series [1] was 435. The IC50 with Plasmodium falciparum [2] stood at 0.05 µM; in series [4] it was 19.5 µM; with Plasmodium falciparum [5], 0.07 µM.
Regarding `Cc1ccc(C(=O)/C=C/c2ccc(C(=O)N(C)CCCNc3ccnc4cc(Cl)ccc34)cc2)o1`, the selectivity ratio in series [1] is 50. For the same molecule, the IC50 in the series on Plasmodium falciparum [2] is 0.37 µM; in series [4], 18.6 µM; in the series on Plasmodium falciparum [5] it was 0.46 µM. The “Ratio IC50” value with Plasmodium falciparum [3] stood at 1.2.
The matching figures for `Cc1ccc(C(=O)/C=C/c2ccc(C(=O)NCCCN(C)CCCNc3ccnc4cc(Cl)ccc34)cc2)o1`: 58, 0.09 µM, 5.3 µM, 0.22 µM and 2.4.
The corresponding values for `Cc1ccc(C(=O)/C=C/c2ccc(C(=O)N3CCN(c4ccnc5cc(Cl)ccc45)CC3)cc2)o1` are 32, 0.54 µM, 17.3 µM, 1.26 µM and 2.3.
`Cc1ccc(C(=O)/C=C/c2ccc(C(N)=O)cc2)o1` gave an IC50 with Plasmodium falciparum [2] of 10 µM.
On the same count and under the same terms, the result for `CCCCNC(=O)c1ccc(/C=C/C(=O)c2ccc(C)o2)cc1` reads 10 µM; that for `Cc1ccc(C(=O)/C=C/c2ccc(C(=O)N3CCOCC3)cc2)o1`, greater than 30 µM.
Consider `Cc1ccc(C(=O)/C=C/c2ccc(C(=O)O)cc2)o1`, for which the figures for the IC50 (in the series on Plasmodium falciparum [2]; in series [4]; in the series with Plasmodium falciparum [5]) were 18.4 µM, greater than 100 µM and 14.2 µM, respectively. For the same molecule, the “Ratio IC50” value in the series with Plasmodium falciparum [3] is 0.8.
As for `Cc1ccc(C(=O)/C=C/c2ccc(C(=O)NCCNc3ccnc4cc(Cl)ccc34)cc2)o1`, the selectivity ratio in series [1] was found to be 446. Also, the IC50 is 0.11 µM in the series with Plasmodium falciparum [2], 47.3 µM in series [4] and 1.78 µM in the series with Plasmodium falciparum [5]. In the series with Plasmodium falciparum [3], the “Ratio IC50” value is 16.7.
The matching figures for `Cc1ccc(C(=O)/C=C/c2ccc(C(=O)NCCCNc3ccnc4cc(Cl)ccc34)cc2)o1`: 1120, 0.07 µM, 74.5 µM, 0.23 µM and 3.4.
The corresponding values for `Cc1ccc(C(=O)/C=C/c2ccc(C(=O)NCCCCNc3ccnc4cc(Cl)ccc34)cc2)o1` are 819, 0.05 µM, 39 µM, 0.1 µM and 2.1.
The corresponding values for `Cc1ccc(C(=O)/C=C/c2ccc(C(=O)NC(C)CNc3ccnc4cc(Cl)ccc34)cc2)o1` (centres undefined) are 126, 0.08 µM, 10 µM, 0.11 µM and 1.4.
The molecule `C=C1C(=O)O[C@@H]2C3O[C@]3(C)CC/C=C(\C)CC[C@@H]12` (some centres undefined) came in with a half-inhibitory concentration (IC50) in series [4] of 16.4 µM.
